How the values were obtained:
Format in all cases: functional, cell-based
MCF7 = test: Antiproliferative activity against human MCF7 cells after 72 hrs by MTT assay; details: MCF7, 72 h
Outline: (§1)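 Log-phase cells seeded at 2 × 10⁴ cells/ml, 24 h at 37 °C in 5% CO₂, then exposed to compounds for 72 h at 37 °C. MTT (5 mg/ml) added for 4 h, medium discarded, formazan dissolved in DMSO, absorbance read at 570 nm. Each concentration in triplicate, experiment repeated three times. IC50 from dose-response curves of inhibition ratio versus untreated control.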

HCT-116 = test: Antiproliferative activity against human HCT116 cells after 72 hrs by MTT assay; details: HCT-116, 72 h; outline: as §1
[1] = Antiproliferative activity against human Bel7402 cells after 72 hrs by MTT assay; details: Bel-7402, 72 h; outline: as §1

Row | SMILES | IC50 (MCF7) [µM] | IC50 (HCT-116) [µM] | IC50 [1] [µM]
1 | Cc1ccccc1NC1=C/C(=N/NC(N)=S)C(=O)N=C1Nc1ccccc1C | 0.58 | 1.52 | 1.71
2 | Cc1cccc(NC2=C/C(=N/NC(N)=S)C(=O)N=C2Nc2cccc(C)c2)c1 | 0.15 | 8.65 | 2.73
3 | Cc1ccc(NC2=C/C(=N/NC(N)=S)C(=O)N=C2Nc2ccc(C)cc2)cc1 | 3.06 | 7.04 | 4.33
4 | NC(=S)N/N=C1/C=C(Nc2ccccc2Cl)C(Nc2ccccc2Cl)=NC1=O | 3.49 | 3.54 | 3.42
5 | NC(=S)N/N=C1/C=C(Nc2cccc(Cl)c2)C(Nc2cccc(Cl)c2)=NC1=O | 0.63 | 3.38 | 2.19
6 | NC(=S)N/N=C1/C=C(Nc2ccc(Cl)cc2)C(Nc2ccc(Cl)cc2)=NC1=O | 1.37 | 0.19 | 0.82
7 | COc1ccccc1NC1=C/C(=N/NC(N)=S)C(=O)N=C1Nc1ccccc1OC | 10.2 | 20.8 | 13.4
8 | COc1cccc(NC2=C/C(=N/NC(N)=S)C(=O)N=C2Nc2cccc(OC)c2)c1 | > 50 | – | –
9 | COc1ccc(NC2=C/C(=N/NC(N)=S)C(=O)N=C2Nc2ccc(OC)cc2)cc1 | 10.4 | 22.4 | 17.8
10 | CCOc1ccc(NC2=C/C(=N/NC(N)=S)C(=O)N=C2Nc2ccc(OCC)cc2)cc1 | 13.7 | 21.3 | 31
11 | NC(=S)N/N=C1/C=C(Nc2ccc(F)cc2)C(Nc2ccc(F)cc2)=NC1=O | 1.12 | 3.72 | 3.66
12 | NC(=S)N/N=C1/C=C(Nc2ccc(Br)cc2)C(Nc2ccc(Br)cc2)=NC1=O | 2.58 | 2.15 | 5.84
13 | NC(=S)N/N=C1/C=C(Nc2cccc([N+](=O)[O-])c2)C(Nc2cccc([N+](=O)[O-])c2)=NC1=O | 11.1 | 19.4 | 8.11
14 | NC(=S)N/N=C1/C=C(Nc2ccccc2)C(Nc2ccccc2)=NC1=O | 7.11 | 24.7 | 11.9
15 | Cc1ccccc1NC1=C/C(=N/N=C(\N)SCc2ccccc2)C(=O)N=C1Nc1ccccc1C | 16.3 | 13.8 | 17.1
16 | Cc1cccc(NC2=C/C(=N/N=C(\N)SCc3ccccc3)C(=O)N=C2Nc2cccc(C)c2)c1 | 9.34 | 12.8 | 8.72
17 | Cc1ccc(NC2=C/C(=N/N=C(\N)SCc3ccccc3)C(=O)N=C2Nc2ccc(C)cc2)cc1 | 13.4 | 8.27 | 7.68
18 | N/C(=N\N=C1\C=C(Nc2cccc(Cl)c2)C(Nc2cccc(Cl)c2)=NC1=O)SCc1ccccc1 | 15.2 | 11.7 | 7.16
19 | N/C(=N\N=C1\C=C(Nc2ccc(Cl)cc2)C(Nc2ccc(Cl)cc2)=NC1=O)SCc1ccccc1 | 7.72 | 9.6 | 17.3
20 | N/C(=N\N=C1\C=C(Nc2ccc(F)cc2)C(Nc2ccc(F)cc2)=NC1=O)SCc1ccccc1 | 7.58 | 11.5 | 7.69
21 | COc1ccccc1NC1=C/C(=N/N=C(\N)SCc2ccccc2)C(=O)N=C1Nc1ccccc1OC | 8.34 | 14.5 | 13.1
22 | O=c1[nH]cc(F)c(=O)[nH]1 [FLUOROURACIL] | 7.08 | 10.5 | 11.1
